Reference: publication PMC9968502 (International Journal of Nanomedicine, 2023)
Converted amounts (≈) assume the structure as drawn.

Experiments:
[1] = above the CMC, previous studies; ref [16–18]; cited from earlier work
[2] = ref [19], cited from earlier work
[3] = Apparent solubility measurement in deionised water; type: physicochemical; settings: 37 °C, thermodynamic from solid
Method in brief: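 Excess crystalline test compound or its 1:10 solid dispersion was shaken in deionised water at 50 strokes/min and 37 °C for 24 h, then filtered (0.45 µm). Concentration was measured by HPLC: C18 column, 2% glacial acetic acid:methanol (23:77 v/v) at 1 mL/min, detection at 424 nm. Measured in triplicate.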

[4] = Dissolution test in pH 1.2 and pH 6.8 buffers with 0.2% Tween 80; type: physicochemical; settings: 0.2% Tween 80, 37 °C
Method in brief: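 Crystalline compound or solid dispersion, each equivalent to 2 mg test compound, was stirred at 50 rpm and 37 °C in 100 mL phosphate buffer (pH 1.2 or pH 6.8, each with 0.2% Tween 80). Samples were taken at 5, 10, 20, 30, 60, 120, 180, 240 and 300 min, with medium replaced at 37 °C. Samples were filtered (0.45 µm) and analysed by the 424 nm HPLC method.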

[5] = Particle size analysis of micelles by dynamic light scattering; type: physicochemical; settings: in water, DLS
Method in brief: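 Carrier glycoside alone or the solid dispersion powder was dispersed in deionised water and sonicated for 2 min. Volumetric size distribution was measured by dynamic light scattering, and the mean size was taken from 3 replicates.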

In the case of α-Glycosyl Rutin [Rutin-G], the Aggregation number [1] is listed as 4.

In the case of COc1cc(C2Oc3cc([C@H]4Oc5cc(O)cc(O)c5C(=O)[C@@H]4O)ccc3OC2CO)ccc1O (stereo partly drawn) [silybin], the “Fold increment of silybin water solubility by Mog-V” value [2] is listed as 2000 fold, the “Water solubility of silybin” value ([2]; silybin alone) is listed as 1 µg/mL and the “Water solubility of silybin with Mog-V” value ([2]; solid dispersion of silybin in Mog-V dissolved in water) is listed as 2000 µg/mL.

For COc1cc(/C=C/C(=O)CC(=O)/C=C/c2ccc(O)c(OC)c2)ccc1O [CUR, Curcumin], the solubility at 24 h [3] was 0.25 µg/mL (≈ 0.679 µM), the CUR released ([4]; pH 1.2 buffer, in 300 min) was 22% and the “Dissolution rate (in words)” value ([4]; pH 6.8 buffer) was “slow dissolution rate”. For the same molecule, the “Micelle size (diameter)” value [5] was ~ 154 nm.

In the case of α-Glucosyl Stevia [Stevia-G], the Aggregation number [1] is given as 12.
